Results: ChEMBL document CHEMBL1123247, “Nucleoside conjugates. 7. Synthesis and antitumor activity of 1-beta-D-arabinofuranosylcytosine conjugates of ether lipids” (J Med Chem, 1986)

What was measured:
L1210 [1] = experiment: Antitumor activity was determined against the ip implanted L1210 leukemia in mice by percent median survival rate (treated/control) at 300 mg/kg (treatment of 1qd schedule) dosage; 20.5/6.5; type: functional, Mus musculus; conditions: route intraperitoneal
Procedure, shortened: (§1)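 DBA/2J mice, 23-28 g, in groups of 6, were inoculated ip with 1×10^6 L1210 cells on day 0. Dosing was ip starting 24 h later on the stated daily schedules. Conjugates were given as sonicated solutions and reference prodrugs as suspensions in 0.9% NaCl with 0.5% Tween-80. Mice were observed daily until death or 45 days. Median survival T/C was calculated from survivors per NCI protocols.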

L1210 [2] = experiment: Antitumor activity against ic implanted L1210 lymphoid leukemia in mice expressed as active dose range (1 qd treatment schedule) required to produce increase in life span by >25% was determined; Range is 200-400; type: functional, Mus musculus
Procedure, shortened: (§2)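 DBA/2J mice, groups of 6 (26-32 g), got 1 × 10^5 L1210 cells ic on day 0. Dosing was ip starting 24 h later, as a sonicated solution or suspension in 0.9% NaCl with 0.5% Tween-80, over a wide dose range. Mice were followed daily until death. Median survival T/C was taken from survivors per NCI protocols, and ILS = (T/C − 1) × 100. Active range means doses giving ILS ≥25%; optimal dose means greatest ILS.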

L1210 [3] = experiment: Antitumor activity was determined against the ic implanted L1210 lymphoid leukemia in mice by percent median survival rate (treated/control) at 80 mg/kg (1-5qd treatment schedule) dosage; 22.0/8.0; type: functional, Mus musculus
L1210 [4] = experiment: Antitumor activity was determined against the ip implanted L1210 leukemia in mice by percent median survival rate (treated/control) at 40 mg/kg (treatment of 1-5qd schedule) dosage; 30.0/8.0; type: functional, Mus musculus; conditions: route intraperitoneal; procedure, shortened: as §1
L1210 [5] = experiment: Antitumor activity was determined against the ic implanted L1210 lymphoid leukemia in mice by range in survival days at 80 mg/kg (1-5qd treatment schedule) dosage; Range is 11-24; type: functional, Mus musculus
P388 [6] = experiment: Antitumor activity was determined against the ip implanted P388 leukemia in mice by range in survival days at 60 mg/kg (1-5qd treatment schedule) dosage; Range is 35->45; type: functional, Mus musculus; conditions: route intraperitoneal
P388 [7] = experiment: Antitumor activity was determined against the ip implanted P388 leukemia in mice by 45-day survivors in mice at 60 mg/kg (treatment of 1-5qd schedule) dosage; type: functional, Mus musculus; conditions: route intraperitoneal
Procedure, shortened: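 DBA/2J mice, 23-33 g, in groups of 6, were inoculated ip with 1×10^6 P388 cells on day 0. Dosing was ip from 24 h on the stated schedules, in 0.9% NaCl with 0.5% Tween-80 (sonicated solution or suspension). Survival was followed daily until death or 45 days. Median T/C was calculated from survivors per NCI protocols, with ILS = (T/C − 1) × 100.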

L1210 [8] = experiment: Antitumor activity was determined against the ic implanted L1210 lymphoid leukemia in mice by percent increase in life span at 167 mg/kg (treatment of 1, 5, 9qd schedule) dosage; type: functional, Mus musculus; procedure, shortened: as §2
P388 [9] = experiment: Antitumor activity was determined against the ip implanted P388 leukemia in mice by change in […] at 133 mg/kg (treatment of 1qd schedule) dosage; type: functional, Mus musculus; conditions: dose 300 mg/kg; route intraperitoneal; in the assay text read “300 mg/kg” for “133 mg/kg”
Procedure, shortened: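 P388 leukemia, 1×10^6 cells implanted ip on day 0 into DBA/2J mice, groups of 6 (wt 23-33 g). Dosing ip started 24 h post-inoculation, vehicle 0.9% NaCl containing 0.5% Tween-80. Animals were observed daily until death or 45 days. Outputs were weight change, median survival T/C from survivors per NCI protocols, and %ILS = (T/C − 1) × 100.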

L1210 [10] = experiment: Antitumor activity was determined against the ic implanted L1210 lymphoid leukemia in mice by percent increase in life span at 500 mg/kg (treatment of 1qd schedule) dosage
L1210 [11] = experiment: Antitumor activity against ip implanted L1210 leukemia in mice expressed as active dose range (1-5qd treatment schedule) required to produce increase in life span by >25% was determined; Range is 40-80; type: functional, Mus musculus
Procedure, shortened: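 DBA/2J mice, groups of 6 (23-28 g), were inoculated ip with 1 × 10^6 L1210 cells on day 0. Dosing was ip from 24 h, in 0.9% NaCl with 0.5% Tween-80 (sonicated solution or suspension). Mice were observed daily until death or day 45. Median survival T/C followed NCI protocols, and ILS = (T/C − 1) × 100. Active range means doses giving ILS ≥25%; optimal dose means greatest ILS.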

L1210 leukemia (mouse) = experiment: Antitumor activity was determined against the ic implanted L1210 lymphoid leukemia in mice by percent median survival rate (treated/control) at 500 mg/kg (treatment of 1qd schedule) dosage; 23.0/7.0
L1210 (mouse) = experiment: Antitumor activity was determined against the ic implanted L1210 lymphoid leukemia in mice by change in […] at 500 mg/kg (treatment of 1qd schedule) dosage
P388 [12] = experiment: Antitumor activity was determined against the ip implanted P388 leukemia in mice by percent median survival rate (treated/control) at 60 mg/kg (1-5qd treatment schedule) dosage; 23.0/11.0; type: functional, Mus musculus; conditions: route intraperitoneal
L1210 [13] = experiment: Antitumor activity was determined against the ip implanted L1210 leukemia in mice by percent increase in life span at 100 mg/kg (treatment of 1-5qd schedule) dosage; type: functional, Mus musculus; conditions: route intraperitoneal
Procedure, shortened: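 DBA/2J mice in groups of 6 (wt 23-28 g) were inoculated ip with 1×10^6 L1210 cells on day 0. Dosing was ip from 24 h, in 0.9% NaCl with 0.5% Tween-80 (conjugates sonicated), across a range of doses. Mice were observed daily until death or 45 days. Median T/C was computed from survivors per NCI protocols, and ILS = (T/C − 1)×100.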

L1210 [14] = experiment: Antitumor activity was determined against the ic implanted L1210 lymphoid leukemia in mice by percent increase in life span at 300 mg/kg (treatment of 1-5qd schedule) dosage; type: functional, Mus musculus; procedure, shortened: as §2
L1210 [15] = experiment: Antitumor activity against the ic implanted L1210 lymphoid leukemia in mice expressed as optimal dose (1-9qd treatment schedule) required to produce greatest increase in life span was determined; type: functional, Mus musculus; procedure, shortened: as §2
P388 [16] = experiment: Antitumor activity against ip implanted P388 leukemia in mice expressed as active dose range (1 qd treatment schedule) required to produce increase in life span by >25% was determined; Range is 100-600; type: functional, Mus musculus
Procedure, shortened: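 P388 leukemia: 1 × 10^6 cells were given ip on day 0 to DBA/2J mice, groups of 6 (23-33 g). Treatment was ip from 24 h after inoculation, vehicle 0.9% NaCl with 0.5% Tween-80. Mice were observed daily until death or 45 days. Median survival T/C was calculated from survivors per NCI protocols, and ILS = (T/C − 1) × 100. Active range means doses giving ILS ≥25%; optimal dose means greatest ILS.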

P388 [17] = experiment: Antitumor activity was determined against the ip implanted P388 leukemia in mice by range in survival days at 500 mg/kg (treatment of 1qd schedule) dosage; Range is 14-15; type: functional, Mus musculus; conditions: route intraperitoneal

Work on `CCCCCCCCCCCCCCCC(=O)OC[C@H](COP(=O)(O)OP(=O)(O)OC[C@H]1O[C@@H](n2ccc(N)nc2=O)[C@@H](O)[C@@H]1O)OC(=O)CCCCCCCCCCCCCCC` yielded a median survival time (L1210 [1]) of 20.5 days, an Active dose range (L1210 [2]) of 200 mg/kg/day and a median survival time (L1210 [3]) of 22 days. The median survival time (L1210 [4]) was 30 days, the Range (L1210 [5]) was 11 and the Range (P388 [6]) was 35.

With `CCCCCCCCCCCCCCCCOCC(COP(=O)(O)OP(=O)(O)OC[C@H]1O[C@@H](n2ccc(N)nc2=O)[C@@H](O)[C@@H]1O)OC(=O)CCCCCCCCCCCCCCC` (mixture of isomers) the Survivors (P388 [7]) was 6, the ILS (L1210 [8]) was 200 and the Weight change (P388 [9]) was -1.51 g mouse-1. The ILS (L1210 [10]) was 229, the Active dose range (L1210 [11]) was 40 mg/kg/day and the T/C (L1210 leukemia (mouse)) was 23%. The Weight change (L1210 (mouse)) was -2.07 g mouse-1.

`CCCCCCCCCCCCCCCCCCOCC(COP(=O)(O)OP(=O)(O)OC[C@H]1O[C@@H](n2ccc(N)nc2=O)[C@@H](O)[C@@H]1O)OC(=O)CCCCCCCCCCCCCCC` (mixture of isomers) gave a T/C (P388 [12]) of 23% and an ILS (L1210 [13]) of 229.

`Nc1ccn([C@@H]2O[C@H](CO)[C@@H](O)[C@@H]2O)c(=O)n1` [CYTARABINE] gave an ILS (L1210 [14]) of 129, an Optimal dose (L1210 [15]) of 100 mg and an Active dose range (P388 [16]) of 100 mg/kg/day. It also gave a Range (P388 [17]) of 14.
